pIC50: −log10 of the molar value.
Assays:
Assay type in all cases: functional, cell-based
NALM-6 = assay: Cytotoxicity against human NALM6 cells incubated for 3 days by CellTiter-Glo luminescent assay; conditions: NALM-6, 72 h
Method in brief: (§1)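 CellTiter-Glo viability read-out on leukemia cell lines. IC50 reported as the average of triplicates.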

KG-1 = assay: Cytotoxicity against human KG1 cells incubated for 3 days by CellTiter-Glo luminescent assay; conditions: KG-1, 72 h; method in brief: as §1
Jurkat = assay: Cytotoxicity against human Jurkat cells incubated for 3 days by CellTiter-Glo luminescent assay; conditions: 72 h; method in brief: as §1
HL-60 = assay: Cytotoxicity against human HL60 cells incubated for 3 days by CellTiter-Glo luminescent assay; conditions: HL-60, 72 h; method in brief: as §1

Compound: O=C(Nc1cc(C(F)(F)F)cc(C(F)(F)F)c1)c1cc(F)ccc1O
- pIC50 (NALM-6): 6.21
- pIC50 (KG-1): 6.33
- pIC50 (Jurkat): 6.30
- pIC50 (HL-60): 6.49

Compound: O=C(Nc1cc(C(F)(F)F)cc(C(F)(F)F)c1)c1cc(Cl)c(F)cc1O
- pIC50 (NALM-6): 5.67
- pIC50 (KG-1): 6.33
- pIC50 (Jurkat): 6.14
- pIC50 (HL-60): 6.37

Compound: O=C(Nc1ccc(Cl)c(Br)c1)c1cc(Cl)ccc1O
- pIC50 (NALM-6): 5.51
- pIC50 (KG-1): 6.17
- pIC50 (Jurkat): 5.87
- pIC50 (HL-60): 6.11

Compound: O=C(Nc1ccc(OC(F)(F)F)cc1)c1cc(F)ccc1O
- pIC50 (NALM-6): 5.92
- pIC50 (KG-1): 6.11
- pIC50 (Jurkat): 6.09
- pIC50 (HL-60): 6.07

Compound: O=C(Nc1ccc(C(F)(F)F)cc1)c1ccc(F)cc1O
- pIC50 (NALM-6): 5.82
- pIC50 (KG-1): 6.13
- pIC50 (Jurkat): 6.10
- pIC50 (HL-60): 6.17

Compound: O=C(Nc1ccc(Cl)cc1Cl)c1cc(F)ccc1O
- pIC50 (NALM-6): 5.79
- pIC50 (KG-1): 6.07
- pIC50 (Jurkat): 6.06
- pIC50 (HL-60): 6.05

Compound: N#Cc1ccc(NC(=O)c2ccc(-c3ccncc3)cc2O)cc1
- pIC50 (KG-1): 5.05
- pIC50 (HL-60): 5.15

Compound: N#Cc1ccc(NC(=O)c2cc(C(F)(F)F)ccc2O)cc1
- pIC50 (KG-1): 5.32
- pIC50 (HL-60): 5.51

Compound: Cc1ccc(C(=O)Nc2ccc(C#N)cc2)c(O)c1
- pIC50 (KG-1): 5.59
- pIC50 (HL-60): 5.62

Compound: O=C(Nc1ccc([N+](=O)[O-])cc1)c1cc(F)ccc1O
- pIC50 (NALM-6): 5.68
- pIC50 (KG-1): 5.96
- pIC50 (Jurkat): 6.03
- pIC50 (HL-60): 6.28

Compound: O=C(Nc1ccc(OC(F)(F)F)c(Cl)c1)c1cc(F)ccc1O
- pIC50 (NALM-6): 6.00
- pIC50 (KG-1): 6.43
- pIC50 (Jurkat): 6.15
- pIC50 (HL-60): 6.26

Compound: N#Cc1cccc(NC(=O)c2cc(F)ccc2O)c1
- pIC50 (KG-1): 5.04
- pIC50 (HL-60): 5.11

Compound: N#Cc1ccc(NC(=O)c2ccc3cccnc3c2O)c(Cl)c1
- pIC50 (NALM-6): 6.38
- pIC50 (KG-1): 5.44
- pIC50 (Jurkat): 6.26
- pIC50 (HL-60): 6.04

Compound: O=C(Nc1ccc(C(F)(F)F)c(Cl)c1)c1cc(Cl)ccc1O
- pIC50 (NALM-6): 5.91
- pIC50 (KG-1): 6.35
- pIC50 (Jurkat): 6.16
- pIC50 (HL-60): 6.34

Compound: N#Cc1ccc(NC(=O)c2ccc(F)cc2O)cc1
- pIC50 (KG-1): 5.50
- pIC50 (HL-60): 5.86

Compound: O=C(Nc1cc(Cl)cc(Cl)c1)c1cc(F)ccc1O
- pIC50 (NALM-6): 5.84
- pIC50 (KG-1): 6.11
- pIC50 (Jurkat): 6.15
- pIC50 (HL-60): 6.22

Compound: O=C(Nc1cc(C(F)(F)F)cc(C(F)(F)F)c1)c1cc(Br)c(F)cc1O
- pIC50 (NALM-6): 6.02
- pIC50 (KG-1): 6.29
- pIC50 (Jurkat): 6.15
- pIC50 (HL-60): 6.60

Compound: N#Cc1ccc(NC(=O)c2cccc(F)c2O)cc1
- pIC50 (KG-1): 5.01
- pIC50 (HL-60): 5.27

Compound: N#Cc1ccc(NC(=O)c2c(O)ccc3ccccc23)cc1
- pIC50 (KG-1): 5.42
- pIC50 (HL-60): 5.35

Compound: N#Cc1ccc(NC(=O)c2ccc(Br)cc2O)cc1Cl
- pIC50 (NALM-6): 6.04
- pIC50 (KG-1): 6.02
- pIC50 (Jurkat): 6.12
- pIC50 (HL-60): 6.36

Compound: N#Cc1ccc(CC(=O)c2cc(F)ccc2O)cc1
- pIC50 (KG-1): < 5.00
- pIC50 (HL-60): < 5.00

Compound: N#Cc1ccc(NC(=O)c2cc(Br)c(-c3ccccc3)cc2O)cc1
- pIC50 (KG-1): 6.07
- pIC50 (HL-60): 6.15

Compound: O=C(Nc1ccc(C(F)(F)F)cc1)c1cc(Cl)ccc1O
- pIC50 (NALM-6): 5.92
- pIC50 (KG-1): 6.13
- pIC50 (Jurkat): 6.15
- pIC50 (HL-60): 6.29

Compound: N#Cc1ccc(NC(=O)c2ccc(Cl)cc2O)cc1
- pIC50 (KG-1): 5.72
- pIC50 (HL-60): 5.89

Compound: O=C(Nc1ccc(Cl)cc1Cl)c1ccc2cccnc2c1O
- pIC50 (NALM-6): 6.35
- pIC50 (KG-1): 5.45
- pIC50 (Jurkat): 6.37
- pIC50 (HL-60): 6.21

Compound: N#Cc1ccc(NC(=O)c2cc(-c3ccncc3)ccc2O)cc1
- pIC50 (KG-1): 5.10
- pIC50 (HL-60): 5.27

Compound: N#Cc1ccc(NC(=O)c2ccc(Br)cc2O)c(Cl)c1
- pIC50 (NALM-6): 5.73
- pIC50 (KG-1): 6.10
- pIC50 (Jurkat): 6.12
- pIC50 (HL-60): 6.14

Compound: Cc1cc(C#N)ccc1NC(=O)c1ccc2cccnc2c1O
- pIC50 (NALM-6): 6.64
- pIC50 (KG-1): 5.49
- pIC50 (Jurkat): 6.57
- pIC50 (HL-60): 6.15

Compound: O=C(Nc1ccc(OC(F)(F)F)cc1Cl)c1cc(Cl)ccc1O
- pIC50 (NALM-6): 5.87
- pIC50 (KG-1): 6.21
- pIC50 (Jurkat): 6.06
- pIC50 (HL-60): 6.19

Compound: N#Cc1ccc(Nc2n[nH]c3ccccc23)cc1
- pIC50 (KG-1): < 5.00
- pIC50 (HL-60): < 5.00

Compound: N#Cc1ccc(NC(=O)c2ccccc2O)cc1
- pIC50 (KG-1): 5.27
- pIC50 (HL-60): 5.34

Compound: O=C(Nc1ccc(Cl)cc1)c1ccc2cccnc2c1O
- pIC50 (NALM-6): 6.42
- pIC50 (KG-1): 5.48
- pIC50 (Jurkat): 6.29
- pIC50 (HL-60): 6.20

Compound: O=C(Nc1cc(C(F)(F)F)cc(C(F)(F)F)c1)c1cc(Cl)ccc1O [IMD-0354]
- pIC50 (NALM-6): 6.20
- pIC50 (KG-1): 6.30
- pIC50 (Jurkat): 6.32
- pIC50 (HL-60): 6.80

Compound: O=C(Nc1ccc(Br)c(Cl)c1)c1cc(F)ccc1O
- pIC50 (NALM-6): 5.90
- pIC50 (KG-1): 6.17
- pIC50 (Jurkat): 6.07
- pIC50 (HL-60): 6.22

Compound: N#Cc1ccc(NC(=O)c2cc(-c3cccnc3)ccc2O)cc1
- pIC50 (KG-1): 5.08
- pIC50 (HL-60): 5.10

Compound: N#Cc1ccc(NC(=O)c2cc(Cc3ccccc3)ccc2O)cc1
- pIC50 (KG-1): 5.71
- pIC50 (HL-60): 5.76

Compound: COc1cc2ccccc2cc1C(=O)Nc1ccc(C#N)cc1
- pIC50 (KG-1): < 5.00
- pIC50 (HL-60): < 5.00

Compound: COc1ccc(C(=O)Nc2ccc(C#N)cc2)c(O)c1
- pIC50 (KG-1): 5.27
- pIC50 (HL-60): 5.26

Compound: N#Cc1ccc(NC(=O)c2ccc(C(F)(F)F)cc2O)cc1
- pIC50 (KG-1): 5.84
- pIC50 (HL-60): 5.99

Compound: N#Cc1ccc(NC(=O)c2ccc3ccccc3c2O)cc1
- pIC50 (KG-1): 5.57
- pIC50 (HL-60): 5.47

Compound: COc1cccc(C(=O)Nc2ccc(C#N)cc2)c1O
- pIC50 (KG-1): < 5.00
- pIC50 (HL-60): < 5.00

Compound: N#Cc1ccc(NC(=O)c2ccc(-c3cccnc3)cc2O)cc1
- pIC50 (KG-1): 5.10
- pIC50 (HL-60): 5.18

Compound: CC(=O)Oc1cc2ccccc2cc1C(=O)Nc1ccc(C#N)cc1
- pIC50 (KG-1): 5.77
- pIC50 (HL-60): 5.77

Compound: O=C(Nc1ccccc1)c1cc(F)ccc1O
- pIC50 (KG-1): < 5.00
- pIC50 (HL-60): < 5.00

Compound: N#Cc1ccc(NC(=O)c2c(O)cccc2F)cc1
- pIC50 (KG-1): < 5.00
- pIC50 (HL-60): < 5.00

Compound: Cc1cccc(O)c1C(=O)Nc1ccc(C#N)cc1
- pIC50 (KG-1): 5.10
- pIC50 (HL-60): 5.16

Compound: N#Cc1ccc(NC(=O)c2cc(-c3ccccc3)ccc2O)cc1
- pIC50 (KG-1): 5.89
- pIC50 (HL-60): 5.87

Compound: N#Cc1ccc(NC(=O)c2cc(Cl)c(-c3ccccc3)cc2O)cc1
- pIC50 (KG-1): 6.32
- pIC50 (HL-60): 6.28

Compound: Cc1ccc(O)c(C(=O)Nc2ccc(C#N)cc2)c1
- pIC50 (KG-1): 5.47
- pIC50 (HL-60): 5.41

Compound: N#Cc1ccc(NS(=O)(=O)c2cc(F)ccc2O)cc1
- pIC50 (KG-1): < 5.00
- pIC50 (HL-60): < 5.00

Compound: N#Cc1ccc(NC(=O)c2cc(Br)c3cccnc3c2O)cc1
- pIC50 (NALM-6): 6.68
- pIC50 (Jurkat): 6.64
- pIC50 (HL-60): 6.48

Compound: N#Cc1ccc(NC(=O)c2cccc(Br)c2O)cc1
- pIC50 (KG-1): 5.49
- pIC50 (HL-60): 5.54

Compound: N#Cc1ccc(NC(=O)c2cc(F)ccc2O)cc1
- pIC50 (KG-1): 5.57
- pIC50 (HL-60): 5.85

Compound: N#Cc1ccc(NC(=O)c2ccc(-c3ccccc3)cc2O)cc1
- pIC50 (KG-1): 6.39
- pIC50 (HL-60): 6.15

Compound: N#Cc1ccc(NC(=O)c2cccc3cc[nH]c23)cc1
- pIC50 (KG-1): < 5.00
- pIC50 (HL-60): < 5.00

Compound: N#Cc1ccc2nc(-c3ccccc3O)[nH]c2c1
- pIC50 (KG-1): < 5.00
- pIC50 (HL-60): < 5.00

Compound: CN(C(=O)c1cc(F)ccc1O)c1ccc(C#N)cc1
- pIC50 (KG-1): < 5.00
- pIC50 (HL-60): < 5.00

Compound: N#Cc1ccc(NC(=O)c2ccc[nH]c2=O)cc1
- pIC50 (KG-1): < 5.00
- pIC50 (HL-60): < 5.00

Compound: N#Cc1ccc(NC(=O)c2ccc(Br)cc2O)cc1
- pIC50 (KG-1): 5.84
- pIC50 (HL-60): 5.92

Compound: CS(=O)(=O)Nc1ccc(Cl)cc1C(=O)Nc1ccc(C#N)cc1
- pIC50 (KG-1): < 5.00
- pIC50 (HL-60): < 5.00

Compound: Cc1cccc(C(=O)Nc2ccc(C#N)cc2)c1O
- pIC50 (KG-1): 5.05
- pIC50 (HL-60): < 5.00

From ChEMBL document CHEMBL4385626, “SAR optimization studies on modified salicylamides as a potential treatment for acute myeloid leukemia through inhibition of the CREB pathway” (Bioorg Med Chem Lett, 2019)
